One assay deals with Staphylococcus aureus. The experiment in a line: Antibacterial activity against Staphylococcus aureus MTCC 2901 after 24 hrs by tube dilution method. The assay is classed as functional.
The test system of a further assay is Bacillus subtilis. The experiment in a line: Antibacterial activity against Bacillus subtilis MTCC 2063 after 24 hrs by tube dilution method. The assay is classed as functional.
In another assay the test system is Escherichia coli. The experiment in a line: Antibacterial activity against Escherichia coli MTCC 1652 after 24 hrs by tube dilution method. Type of assay: functional.
The next assay concerns Candida albicans. In words: Antifungal activity against Candida albicans MTCC 227 after 48 hrs by tube dilution method. Type of assay: functional.
A further assay has as its system Aspergillus niger. In words: Antifungal activity against Aspergillus niger MTCC 8184 after 7 days by tube dilution method. Type of assay: functional. In outline: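 Tube (serial) dilution MIC in Sabouraud dextrose broth I.P., 25 °C for 7 days. Results are recorded as MIC and reported as pMIC in mM.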
In assay [1] the test system is MCF7. In words: Growth inhibition of human MCF7 cells at 50 uM after 48 hrs by MTT assay. Type of assay: functional. To be noted: MCF7, 48 h, read-out: GI. In outline: (§1)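 Cells from ECACC are kept in RPMI-1640 with 10% FCS and 1% penicillin at 37 °C in 5% CO2. They are seeded at 3×10^3 cells/well and dosed after 24 h from filter-sterilized DMSO stocks, then treated for 48 h. MTT (2.5 mg/mL in PBS) is added, formazan is dissolved in DMSO, and A570 is read. Viability is given as % of untreated.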
Background: Tetrazolium dyes change colour on reduction, which living cells bring about.

Assay [2] has as its system MCF7. The experiment in a line: Growth inhibition of human MCF7 cells at 10 uM after 48 hrs by MTT assay. Type of assay: functional. Particulars: MCF7, 48 h, read-out: GI. The method, boiled down:
as §1

In assay [3] the test system is A549. In words: Growth inhibition of human A549 cells at 50 uM after 48 hrs by MTT assay. The assay is classed as functional. To be noted: A549, 48 h, read-out: GI. The method, boiled down: as §1
Assay [4] relates to A549. The experiment in a line: Growth inhibition of human A549 cells at 10 uM after 48 hrs by MTT assay. Type of assay: functional. To be noted: A549, 48 h, read-out: GI. The method, boiled down:
as §1

Assay [5] concerns HCT-116. In words: Growth inhibition of human HCT116 cells at 50 uM after 48 hrs by MTT assay. The assay is classed as functional. To be noted: HCT-116, 48 h, read-out: GI. The method, boiled down:
as §1

Assay [6] concerns HCT-116. The experiment in a line: Growth inhibition of human HCT116 cells at 10 uM after 48 hrs by MTT assay. The assay is classed as functional. Particulars: HCT-116, 48 h, read-out: GI. The method, boiled down: as §1
Assay [7] concerns PC-3. In words: Growth inhibition of human PC3 cells at 50 uM after 48 hrs by MTT assay. Type of assay: functional. Particulars: PC-3, 48 h, read-out: GI. The method, boiled down:
as §1

Assay [8] concerns PC-3. The experiment in a line: Growth inhibition of human PC3 cells at 10 uM after 48 hrs by MTT assay. Type of assay: functional. To be noted: PC-3, 48 h, read-out: GI. The method, boiled down:
as §1

Assay [9] deals with MCF7. In words: Growth inhibition of human MCF7 cells after 48 hrs by MTT assay. The assay is classed as functional, cell-based. In outline: as §1
The subject of assay [10] is A549. In words: Growth inhibition of human A549 cells after 48 hrs by MTT assay. Type of assay: functional, cell-based. In outline:
as §1

The subject of assay [11] is HCT-116. In words: Growth inhibition of human HCT116 cells after 48 hrs by MTT assay. The assay is classed as functional, cell-based. The method, boiled down: as §1
Assay [12] has as its system MCF7. In words: Growth inhibition of human MCF7 cells at 1 uM after 48 hrs by MTT assay. The assay is classed as functional. Particulars: MCF7, 48 h, read-out: GI. In outline: as §1
In assay [13] the test system is A549. In words: Growth inhibition of human A549 cells at 1 uM after 48 hrs by MTT assay. The assay is classed as functional. Particulars: A549, 48 h, read-out: GI. In outline:
as §1

The subject of assay [14] is PC-3. The experiment in a line: Growth inhibition of human PC3 cells at 1 uM after 48 hrs by MTT assay. The assay is classed as functional. Particulars: PC-3, 48 h, read-out: GI. In outline:
as §1

Assay [15] concerns A549. In words: Growth inhibition of human A549 cells at 20 uM after 48 hrs by MTT assay. The assay is classed as functional. Particulars: A549, 48 h, read-out: GI. The method, boiled down: (§2)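 Cells from ECACC, grown in RPMI-1640 with 10% FCS and 1% penicillin, 37 °C, 5% CO2. Seeded at 3×10^3 cells/well in 100 µL medium. Compounds added 24 h later from filter-sterilized DMSO stocks. MTT (2.5 mg/mL in PBS, 20 µL) added, then at least 4 h incubation. Formazan dissolved in DMSO after 48 h treatment, absorbance read at 570 nm. Results given as % viable cells versus untreated.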

Assay [16] relates to HCT-116. The experiment in a line: Growth inhibition of human HCT116 cells at 20 uM after 48 hrs by MTT assay. The assay is classed as functional. Particulars: HCT-116, 48 h, read-out: GI. The method, boiled down: as §2

As to `Fc1ccc(C2=NC(c3ccc(F)cc3)c3c(ccc4ccccc34)O2)cc1` (stereo not drawn), the “-logMIC” value is on record as 2.07 with Staphylococcus aureus; 1.77 with Bacillus subtilis; 1.47 in the assay with Escherichia coli; 1.77 in the assay with Candida albicans; 1.47 with Aspergillus niger. Besides, the inhibition of growth at 50 µM was found to be 50% in the assay with MCF7 [1], 50% with A549 [3], 51% in the assay on HCT-116 [5] and 29% in the assay on PC-3 [7]. The inhibition of growth at 10 µM with MCF7 [2] turned out to be 36%; in the assay with A549 [4] it was 20%; in the assay with HCT-116 [6], 5%; in the assay on PC-3 [8], 22%. Besides, the “growth inhibition (GI)” value in the assay with MCF7 [9], with A549 [10] and in the assay on HCT-116 [11] was “Dose-dependent effect” in each case.
Regarding `CO[C@@]12[C@H](COC(N)=O)C3=C(C(=O)C(C)=C(N)C3=O)N1C[C@@H]1N[C@@H]12` [MITOMYCIN], the inhibition of growth at 1 µM in the assay with MCF7 [12] worked out at 82%; with A549 [13], 70%; with PC-3 [14], 70%.
For `O=c1[nH]cc(F)c(=O)[nH]1` [FLUOROURACIL], the inhibition of growth at 20 µM in the assay with A549 [15] is 79%; in the assay on HCT-116 [16] it was 78%.
On to `Fc1ccc(C2=NC(c3ccccc3)c3c(ccc4ccccc34)O2)cc1` (stereo not drawn), for which the “-logMIC” value was 1.75 in the assay with Staphylococcus aureus; 2.05 with Bacillus subtilis; 2.35 in the assay on Escherichia coli; 1.75 with Candida albicans; 1.45 with Aspergillus niger. The inhibition of growth at 50 µM with MCF7 [1] stood at 51%; with A549 [3], 50%; in the assay on HCT-116 [5], 56%; with PC-3 [7] it was 39%. For the same compound, the inhibition of growth at 10 µM in the assay with MCF7 [2] stood at 29%; in the assay on A549 [4], 18%; with HCT-116 [6] it was 12%; in the assay on PC-3 [8], 14%. Also, the “growth inhibition (GI)” value in the assay with MCF7 [9], with A549 [10] and in the assay on HCT-116 [11] was “Dose-dependent effect” throughout.
Turning to `Clc1ccc(C2=NC(c3ccc(Cl)cc3)c3c(ccc4ccccc34)O2)cc1` (stereo not drawn), the “-logMIC” value in the assay with Staphylococcus aureus came out at 1.51; with Bacillus subtilis it was 1.81; in the assay with Escherichia coli, 2.11; with Candida albicans, 1.81; with Aspergillus niger, 1.51. In addition, the inhibition of growth at 50 µM in the assay on MCF7 [1] was determined as 38%; in the assay on A549 [3] it was 54%; with HCT-116 [5] it was 10%; in the assay on PC-3 [7], 2%. The inhibition of growth at 10 µM stood at 16% in the assay on MCF7 [2], 28% in the assay with A549 [4], 2% in the assay on HCT-116 [6] and 1% in the assay on PC-3 [8].
For `Cc1ccc(C2N=C(c3ccccc3)Oc3ccc4ccccc4c32)cc1` (stereo not drawn), the “-logMIC” value is 1.45 in the assay with Staphylococcus aureus; 1.75 in the assay on Bacillus subtilis; 2.35 with Escherichia coli; 1.75 in the assay on Candida albicans; 1.45 with Aspergillus niger. Also, the inhibition of growth at 50 µM in the assay on MCF7 [1] came to 32%; with A549 [3] it was 37%; with HCT-116 [5] it was 8%; with PC-3 [7], 3%. Also, the inhibition of growth at 10 µM with MCF7 [2] was 17%; in the assay on A549 [4], 17%; in the assay on HCT-116 [6] it was 2%; with PC-3 [8], 1%.

Values taken from ChEMBL document CHEMBL2086288, “Synthesis, antimicrobial and cytotoxicity study of 1,3-disubstituted-1H-naphtho[1,2-e][1,3]oxazines” (2012).
